Assay results: ChEMBL document CHEMBL3399974, “Discovery and SAR of novel series of imidazopyrimidinones and dihydroimidazopyrimidinones as positive allosteric modulators of the metabotropic glutamate receptor 5 (mGlu5)” (Bioorg Med Chem Lett, 2015)

Columns and labels:
[1] = molecular target: T1, Metabotropic glutamate receptor 5 (Rattus norvegicus, UniProt P31424); assay: Positive allosteric modulation at rat mGluR5 expressed in HEK293 cells by calcium mobilization assay; assay type: functional, cell-based
T1 sequence (P31424 whole entry): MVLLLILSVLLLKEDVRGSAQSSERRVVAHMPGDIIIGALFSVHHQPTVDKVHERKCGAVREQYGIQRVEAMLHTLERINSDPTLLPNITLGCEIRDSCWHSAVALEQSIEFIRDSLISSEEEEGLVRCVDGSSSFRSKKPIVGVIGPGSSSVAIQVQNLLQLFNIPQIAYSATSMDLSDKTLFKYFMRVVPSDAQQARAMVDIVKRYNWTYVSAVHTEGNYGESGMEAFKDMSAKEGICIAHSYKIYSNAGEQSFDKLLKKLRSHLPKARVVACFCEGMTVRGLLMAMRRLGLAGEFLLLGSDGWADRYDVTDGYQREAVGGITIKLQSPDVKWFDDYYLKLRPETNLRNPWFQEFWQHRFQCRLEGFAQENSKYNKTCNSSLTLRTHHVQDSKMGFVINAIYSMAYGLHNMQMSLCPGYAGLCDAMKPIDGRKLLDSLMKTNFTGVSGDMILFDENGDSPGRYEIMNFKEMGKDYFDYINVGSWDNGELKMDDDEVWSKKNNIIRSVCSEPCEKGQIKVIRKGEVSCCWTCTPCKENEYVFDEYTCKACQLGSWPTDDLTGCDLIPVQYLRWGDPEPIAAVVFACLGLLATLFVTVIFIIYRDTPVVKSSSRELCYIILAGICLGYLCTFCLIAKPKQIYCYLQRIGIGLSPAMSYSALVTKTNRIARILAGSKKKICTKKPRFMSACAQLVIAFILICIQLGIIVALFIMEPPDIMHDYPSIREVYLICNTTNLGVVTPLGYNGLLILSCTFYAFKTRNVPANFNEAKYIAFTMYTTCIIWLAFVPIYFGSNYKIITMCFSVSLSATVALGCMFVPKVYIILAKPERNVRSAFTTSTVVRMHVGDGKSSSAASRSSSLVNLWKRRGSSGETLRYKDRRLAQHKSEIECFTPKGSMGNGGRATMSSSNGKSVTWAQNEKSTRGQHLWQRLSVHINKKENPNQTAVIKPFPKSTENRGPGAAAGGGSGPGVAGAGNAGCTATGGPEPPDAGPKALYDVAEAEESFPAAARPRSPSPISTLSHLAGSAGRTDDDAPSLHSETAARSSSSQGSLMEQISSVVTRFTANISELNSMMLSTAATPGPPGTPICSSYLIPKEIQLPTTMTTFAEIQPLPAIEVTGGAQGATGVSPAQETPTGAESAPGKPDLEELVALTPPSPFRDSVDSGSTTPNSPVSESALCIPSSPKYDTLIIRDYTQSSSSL
Method in brief: (§1)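 HEK293 cells stably expressing rat mGlu5 were run in a 'triple add' calcium mobilization assay that detects agonism, PAM and NAM activity together. Response amplitude was expressed as % of the maximal response to 100 µM glutamate. Values are the mean of three or more independent determinations.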

[2] = molecular target: Metabotropic glutamate receptor 5 (Rattus norvegicus) (UniProt P31424); assay: Positive allosteric modulation at rat mGluR5 expressed in HEK293 cells assessed as amplitude of response at 30 uM by calcium mobilization assay relative to glutamate; assay type: functional, cell-based
Metabotropic glutamate receptor 5 (Rattus norvegicus), sequence (P31424 21-1203 limits assumed): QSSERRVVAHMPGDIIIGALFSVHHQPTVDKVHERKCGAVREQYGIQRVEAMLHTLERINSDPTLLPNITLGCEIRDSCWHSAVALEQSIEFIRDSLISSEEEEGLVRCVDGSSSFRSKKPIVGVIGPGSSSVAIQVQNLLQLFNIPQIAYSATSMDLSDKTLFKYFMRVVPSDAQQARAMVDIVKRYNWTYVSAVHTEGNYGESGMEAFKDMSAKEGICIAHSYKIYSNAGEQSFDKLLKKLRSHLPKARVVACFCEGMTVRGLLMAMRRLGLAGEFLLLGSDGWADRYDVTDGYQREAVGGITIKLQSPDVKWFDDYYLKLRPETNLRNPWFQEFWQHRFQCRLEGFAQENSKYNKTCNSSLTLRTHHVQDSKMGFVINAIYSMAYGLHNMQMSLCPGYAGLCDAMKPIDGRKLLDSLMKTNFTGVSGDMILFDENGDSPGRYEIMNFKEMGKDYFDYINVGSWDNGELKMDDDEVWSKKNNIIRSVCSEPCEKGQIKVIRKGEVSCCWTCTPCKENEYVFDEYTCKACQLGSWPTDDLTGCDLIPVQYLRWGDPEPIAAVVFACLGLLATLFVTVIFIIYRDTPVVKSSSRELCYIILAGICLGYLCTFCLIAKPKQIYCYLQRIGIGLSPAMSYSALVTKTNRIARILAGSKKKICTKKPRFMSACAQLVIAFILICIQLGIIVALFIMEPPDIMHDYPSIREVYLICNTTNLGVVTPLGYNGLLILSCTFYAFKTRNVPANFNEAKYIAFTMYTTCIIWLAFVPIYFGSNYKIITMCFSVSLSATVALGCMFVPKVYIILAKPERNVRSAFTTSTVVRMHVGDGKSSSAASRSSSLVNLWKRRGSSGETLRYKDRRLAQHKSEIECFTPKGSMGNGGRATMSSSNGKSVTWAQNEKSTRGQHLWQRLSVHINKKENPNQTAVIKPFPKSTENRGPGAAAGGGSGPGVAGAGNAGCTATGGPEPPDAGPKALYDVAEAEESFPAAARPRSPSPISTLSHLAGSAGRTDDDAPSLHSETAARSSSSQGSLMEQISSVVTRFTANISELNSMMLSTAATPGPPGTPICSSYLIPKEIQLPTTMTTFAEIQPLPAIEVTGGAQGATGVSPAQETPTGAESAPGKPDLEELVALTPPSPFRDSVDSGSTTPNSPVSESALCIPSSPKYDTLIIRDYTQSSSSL
Method in brief: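 HEK293 cells stably expressing rat mGlu5 were used in a calcium mobilization assay. Test compound was given at 30 µM, and response amplitude is expressed as percent of the maximal response to 100 µM glutamate. Values are the average of three or more independent determinations.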

[3] = Drug metabolism in human liver microsomes assessed as compound metabolized at 1 uM after 15 mins; assay type: ADME; settings: read-out: Drug metabolism
Method in brief: (§2)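 Test compound at 1 µM was incubated for 15 min with liver microsomes (human for HLM, rat for RLM). Read-out was % of compound metabolized.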

[4] = Drug metabolism in rat liver microsomes assessed as compound metabolized at 1 uM after 15 mins; assay type: ADME; settings: read-out: Drug metabolism; method in brief: as §2
[5] = molecular target: T1, Metabotropic glutamate receptor 5; assay: Negative allosteric modulation at rat mGluR5 expressed in HEK293 cells by calcium mobilization assay; assay type: functional, cell-based; settings: read-out: pIC50 (converted); method in brief: as §1
[6] = molecular target: Metabotropic glutamate receptor 5 (Rattus norvegicus) (UniProt P31424); assay: Negative allosteric modulation at rat mGluR5 expressed in HEK293 cells by calcium mobilization assay relative to glutamate; settings: 30 uM

| Structure (SMILES) | EC50 [1] | Emax [2] | metabolised at 0.25 h, 1 µM [3] | metabolised at 0.25 h, 1 µM [4] | IC50 [5] | IC50 [6] |
| --- | --- | --- | --- | --- | --- | --- |
| O=C1N(c2ccc(F)cn2)CCc2nc(COc3ccccc3)cn21 | 359 nM | 66% | 1% | 14% | – | – |
| O=C1N(c2ccc(F)cc2)CCc2nc(COc3cccc(F)c3)cn21 | 69 nM | 72% | 0% | 29% | – | – |
| O=C1N(c2ccc(F)cc2)CCc2nc(COc3ccccc3)c(Cl)n21 | – | – | – | – | 132 nM | 133 nM |
| O=c1n(-c2cccc(F)c2)ccc2nc(COc3ccccc3)cn12 | 514 nM | 69% | 47% | 71% | – | – |
| Cc1cccc(OCc2cn3c(=O)n(-c4ccc(F)cc4)ccc3n2)c1 | 344 nM | 30% | – | – | – | – |
| O=c1n(-c2ccc(F)cc2)ccc2nc(COc3cccnc3)cn12 | > 10000 nM | 65% | – | – | – | – |
| CN(C)c1cccc(-n2ccc3nc(COc4ccccc4)cn3c2=O)n1 | 284 nM | 87% | 66% | 90% | – | – |
| Cc1nc(N2CCc3nc(COc4ccccc4)cn3C2=O)ccc1F | 183 nM | 91% | 31% | 93% | – | – |
| O=c1n(Cc2ccccc2)ccc2nc(COc3ccccc3)cn12 | 1590 nM | 93% | – | – | – | – |
